Data as given in ChEMBL document CHEMBL1629490, “Synthesis and anti-inflammatory evaluation of novel mono-carbonyl analogues of curcumin in LPS-stimulated RAW 264.7 macrophages” (Eur J Med Chem, 2010).
Activity calls are given as the source filed them. The rule behind the calls is not given here.

Experiments:
RAW264.7 [1] = experiment: Antiinflammatory activity in mouse RAW264.7 cells assessed as inhibition of LPS-induced TNF alpha production at 10 uM after 2 hrs by ELISA; assay type: functional; conditions: for inhibition at 10 µM: RAW264.7, 2 h
Procedure, shortened: (§1)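 RAW 264.7 cells were grown in DMEM with 10% heat-inactivated FBS and penicillin/streptomycin at 37 °C with 5% CO2, plated at 4.0 × 10^5/plate overnight, and pretreated for 2 h with compound at 10 µM (DMSO stock; vehicle control). LPS (0.5 µg/ml) was added for 22 h. TNF-α and IL-6 in the medium were measured by ELISA, normalized to cell protein, and expressed as % of LPS control. Values are mean ± SE of 3–5 independent experiments.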

RAW264.7 [2] = experiment: Antiinflammatory activity in mouse RAW264.7 cells assessed as inhibition of LPS-induced IL-6 production at 10 uM after 2 hrs by ELISA; assay type: functional; conditions: for inhibition at 10 µM: RAW264.7, 2 h; procedure, shortened: as §1
RAW264.7 [3] = experiment: Antiinflammatory activity in mouse RAW264.7 cells assessed as inhibition of LPS-induced TNF alpha production after 2 hrs by ELISA; assay type: functional, cell-based; conditions: RAW264.7, 2 h
RAW264.7 [4] = experiment: Antiinflammatory activity in mouse RAW264.7 cells assessed as inhibition of LPS-induced IL-6 production after 2 hrs by ELISA; assay type: functional, cell-based; conditions: RAW264.7, 2 h
RAW264.7 [5] = experiment: Cytotoxicity against mouse RAW264.7 cells; assay type: cell-based
RAW264.7 [6] = experiment: Antiinflammatory activity in mouse RAW264.7 cells assessed as inhibition of LPS-induced TNF alpha production at 1 to 20 uM after 2 hrs by ELISA; assay type: functional, cell-based
Procedure, shortened: (§2)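 Murine RAW 264.7 cells were plated at 4.0 × 10^6/plate overnight (37 °C, 5% CO2) and pretreated for 2 h with compound at 1, 2.5, 5.0, 10 and 20 µM. LPS at 0.5 µg/ml followed for 22 h. Media TNF-α and IL-6 were measured by ELISA, normalized to total cell-lysate protein, and given as % of LPS control. Values are mean ± SE of 3–5 independent experiments.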

RAW264.7 [7] = experiment: Antiinflammatory activity in mouse RAW264.7 cells assessed as inhibition of LPS-induced IL-6 production at 1 to 20 uM after 2 hrs by ELISA; assay type: functional, cell-based; procedure, shortened: as §2

| Structure (SMILES) | inhibition (RAW264.7 [1]) | inhibition (RAW264.7 [2]) | inhibition at 10 µM (RAW264.7 [1]) | other results |
| --- | --- | --- | --- | --- |
| COc1cccc(/C=C/C(=O)/C=C/c2cccc(OC)c2O)c1O | Active | Active | – | – |
| O=C1/C(=C/c2ccc(N3CCCCC3)cc2)CC/C1=C\c1ccc(N2CCCCC2)cc1 | – | Active | 20% | – |
| CCN(CC)c1ccc(/C=C2\CC/C(=C\c3ccc(N(CC)CC)cc3)C2=O)cc1 | – | – | 67.5% | inhibition at 10 µM (RAW264.7 [2]): 92.7%; IC50 (RAW264.7 [3]): 16.4 µM; IC50 (RAW264.7 [4]): 1.07 µM; Activity (RAW264.7 [5]): Non-toxic; inhibition (RAW264.7 [6]): Dose-dependent effect; inhibition (RAW264.7 [7]): Dose-dependent effect |
| O=C1/C(=C/c2ccc(N3CCOCC3)cc2)CCC/C1=C\c1ccc(N2CCOCC2)cc1 | Active | Active | – | – |
| O=C(/C=C/c1ccc(N2CCCCC2)cc1)/C=C/c1ccc(N2CCCCC2)cc1 | Active | – | – | inhibition at 10 µM (RAW264.7 [2]): 50% |
| Cc1cc(N(CCCl)CCCl)ccc1/C=C1\CCC/C(=C\c2ccc(N(CCCl)CCCl)cc2C)C1=O | Active | Active | – | – |
| COc1cccc(/C=C2\CC/C(=C\c3cccc(OC)c3O)C2=O)c1O | Active | Active | – | – |
| O=C1/C(=C/c2ccc(C(F)(F)F)cc2F)CC/C1=C\c1ccc(C(F)(F)F)cc1F | Active | Active | – | – |
| COc1ccc(/C=C/C(=O)/C=C/c2ccc(OC)cc2F)c(F)c1 | – | – | 20% | inhibition at 10 µM (RAW264.7 [2]): 51.1% |
| CCOc1ccc(Br)cc1/C=C/C(=O)/C=C/c1cc(Br)ccc1OCC | Active | Active | – | IC50 (RAW264.7 [3]): 6.28 µM; IC50 (RAW264.7 [4]): 3.64 µM; Activity (RAW264.7 [5]): Non-toxic; inhibition (RAW264.7 [6]): Dose-dependent effect; inhibition (RAW264.7 [7]): Dose-dependent effect |
| O=C1/C(=C/c2ccc(C(F)(F)F)cc2C(F)(F)F)CCC/C1=C\c1ccc(C(F)(F)F)cc1C(F)(F)F | – | Active | 20% | – |
| CCN(CC)c1ccc(/C=C2\CCC/C(=C\c3ccc(N(CC)CC)cc3)C2=O)cc1 | Active | Active | – | – |
| CCOc1ccc(Br)cc1/C=C1\CCC/C(=C\c2cc(Br)ccc2OCC)C1=O | Active | Active | – | – |
| Cc1cc(N(CCCl)CCCl)ccc1/C=C/C(=O)/C=C/c1ccc(N(CCCl)CCCl)cc1C | – | – | 20% | inhibition at 10 µM (RAW264.7 [2]): 30% |
| CCOC(OCC)c1cccc(/C=C2\CC/C(=C\c3cccc(C(OCC)OCC)c3)C2=O)c1 | Active | Active | – | – |
| COc1cc(OC)c(OC)cc1/C=C/C(=O)/C=C/c1cc(OC)c(OC)cc1OC | – | Active | > 20% | – |
| O=C(/C=C/c1c(F)cccc1C(F)(F)F)/C=C/c1c(F)cccc1C(F)(F)F | Active | – | – | inhibition at 10 µM (RAW264.7 [2]): 30% |

| Structure (SMILES) | inhibition (RAW264.7 [1]) | inhibition (RAW264.7 [2]) | inhibition at 10 µM (RAW264.7 [1]) | other results |
| --- | --- | --- | --- | --- |
| O=C1/C(=C/c2cccc(C(F)(F)F)c2F)CCC/C1=C\c1cccc(C(F)(F)F)c1F | – | Active | > 20% | – |
| COc1ccc(/C=C2\CC/C(=C\c3ccc(OC)cc3F)C2=O)c(F)c1 | – | Active | 20% | – |
| CCN(CC)c1ccc(/C=C/C(=O)/C=C/c2ccc(N(CC)CC)cc2)cc1 | Active | – | – | inhibition at 10 µM (RAW264.7 [2]): 50% |
| O=C1/C(=C/c2c(F)cccc2C(F)(F)F)CC/C1=C\c1c(F)cccc1C(F)(F)F | – | Active | > 20% | – |
| O=C1/C(=C/c2cccc(C(F)(F)F)c2F)CC/C1=C\c1cccc(C(F)(F)F)c1F | Active | Active | – | – |
| O=C1/C(=C/c2ccc(C(F)(F)F)cc2F)CCC/C1=C\c1ccc(C(F)(F)F)cc1F | Active | Active | – | – |
| CCOc1ccc(Br)cc1/C=C1\CC/C(=C\c2cc(Br)ccc2OCC)C1=O | Active | Active | – | – |
| COc1ccc(F)c(/C=C2\CCC/C(=C\c3cc(OC)ccc3F)C2=O)c1 | – | Active | 20% | – |
| COc1cc(/C=C/C(=O)CC(=O)/C=C/c2ccc(O)c(OC)c2)ccc1O [CURCUMIN] | – | – | 35.6% | inhibition at 10 µM (RAW264.7 [2]): 75.7% |
| COc1ccc(F)c(/C=C2\CC/C(=C\c3cc(OC)ccc3F)C2=O)c1 | Active | – | – | inhibition at 10 µM (RAW264.7 [2]): 30% |
| O=C1/C(=C/c2c(F)cccc2C(F)(F)F)CCC/C1=C\c1c(F)cccc1C(F)(F)F | Active | Active | – | – |
| COc1cc(OC)c(OC)cc1/C=C1\CCC/C(=C\c2cc(OC)c(OC)cc2OC)C1=O | Active | Active | – | – |
| O=C1/C(=C/c2ccc(N3CCCCC3)cc2)CCC/C1=C\c1ccc(N2CCCCC2)cc1 | Active | Active | – | – |
| COc1cc(OC)c(OC)cc1/C=C1\CC/C(=C\c2cc(OC)c(OC)cc2OC)C1=O | Active | Active | – | – |
| O=C(/C=C/c1ccc(N2CCOCC2)cc1)/C=C/c1ccc(N2CCOCC2)cc1 | – | – | > 20% | inhibition at 10 µM (RAW264.7 [2]): 50% |
| Cc1cc(N(CCCl)CCCl)ccc1/C=C1\CC/C(=C\c2ccc(N(CCCl)CCCl)cc2C)C1=O | Active | – | – | inhibition at 10 µM (RAW264.7 [2]): 30% |
| O=C1/C(=C/c2ccc(N3CCOCC3)cc2)CC/C1=C\c1ccc(N2CCOCC2)cc1 | Active | Active | – | – |
